The subject of data set [1] is Vero. As to the kind of experiment: Cytotoxicity against african green monkey Vero cells at 17 uM after 48 hrs by neutral red assay. It counts as cell-based. To be noted: chlorocebus sabaeus. In outline:
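Vero cells seeded at 25,000 cells/well and incubated 24 h. Samples added at a range of concentrations, top concentration 17 µM, then incubated a further 48 h. Viable cells measured by Neutral Red uptake. IC50 taken from dose-response curves; doxorubicin positive control.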

Data set [2] relates to Cryptococcus neoformans. Put plainly: Antimicrobial activity against Cryptococcus neoformans ATCC 90113.
The test system of data set [3] is Candida albicans. As to the kind of experiment: Antimicrobial activity against Candida albicans ATCC 90028. In kind it is functional, organism-based. In outline:
(§1)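 Modified CLSI broth microdilution; M. intracellulare by a modified Franzblau method. Samples were serially diluted in 20% DMSO/saline and tested in duplicate. Inocula were set by OD630 in broth. Growth was read before and after incubation at 630 nm, or by fluorescence 544ex/590em for A. fumigatus and M. intracellulare. MIC is the lowest concentration with no detectable growth; MFC/MBC is the lowest concentration giving no growth after 5 µL is subcultured to agar.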

The subject of data set [4] is Cryptococcus neoformans. As to the kind of experiment: Antimicrobial activity against Cryptococcus neoformans ATCC 90113 at 89 uM. It counts as functional, organism-based.
Data set [5] has as its system Candida albicans. As to the kind of experiment: Antimicrobial activity against Candida albicans ATCC 90028 at 89 uM. It counts as functional, organism-based.
The subject of data set [6] is Plasmodium falciparum. Put plainly: Antimalarial activity after 72 hrs against chloroquine-resistant Plasmodium falciparum W2 at 8 uM as LDH activity. In kind it is functional, organism-based.
In data set [7] the test system is Plasmodium falciparum. As to the kind of experiment: Antimalarial activity after 72 hrs against chloroquine-sensitive Plasmodium falciparum D6 at 8 uM as LDH activity. In kind it is functional, organism-based.
The subject of a further data set is Pseudomonas aeruginosa. As to the kind of experiment: Antimicrobial activity against Pseudomonas aeruginosa ATCC 27853. It counts as functional, organism-based. In outline: as §1
In the next data set the test system is Escherichia coli. As to the kind of experiment: Antimicrobial activity against Escherichia coli ATCC 35218. In kind it is functional, organism-based. In outline:
as §1

The subject of data set [8] is Mycobacterium intracellulare. As to the kind of experiment: Antimicrobial activity against Mycobacterium intracellular ATCC 23068 at 89 uM. In kind it is functional, organism-based.
Data set [9] deals with Staphylococcus aureus. Put plainly: Antimicrobial activity against methicillin-resistant Staphylococcus aureus ATCC 43300 at 89 uM. It counts as functional, organism-based.
The next data set concerns Aspergillus fumigatus. As to the kind of experiment: Antimicrobial activity against Aspergillus fumigatus ATCC 90906. In kind it is functional, organism-based. In short, it runs like this: as §1
In data set [10] the test system is Staphylococcus aureus. As to the kind of experiment: Antimicrobial activity against methicillin-resistant Staphylococcus aureus ATCC 43300. In kind it is functional, organism-based. In outline:
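Modified CLSI broth microdilution; M. intracellulare by a modified Franzblau method. Samples were serially diluted in 20% DMSO/saline and tested in duplicate. Inocula were set by OD630 in broth. MIC is the lowest concentration with no detectable growth; MFC/MBC is the lowest concentration giving no growth after 5 µL is subcultured to agar.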

In data set [11] the test system is Plasmodium falciparum. Put plainly: Antimalarial activity after 72 hrs against chloroquine-sensitive Plasmodium falciparum D6 as LDH activity. In kind it is functional, organism-based. The settings on record: D6, 72 h. In short, it runs like this:
(§2)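 D6 or W2 parasitised red cells (2% parasitemia, 2% hematocrit) in RPMI 1640 with 10% human serum and 60 µg/mL amikacin, added to serially diluted samples. Cultures were gassed with 90% N2/5% O2/5% CO2 and held 72 h at 37 °C. Parasite LDH was read with Malstat reagent plus NBT/PES, stopped with 5% acetic acid, at 650 nm.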

Data set [12] has as its system Hepatitis C virus. As to the kind of experiment: Antiviral activity against HCV at 10 uM. It counts as functional, Hepacivirus hominis. In short, it runs like this:
(§3)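 HCV replicon in Huh-7 cells. Compound tested at 10 µM in triplicate, added immediately after seeding. HCV RNA and rRNA measured as ΔCt values and reported as % inhibition of each.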

Data set [13] in a line: Selectivity index, ratio of IC50 for african green monkey (Cercopithecus aethiops) Vero cells to IC50 for chloroquine-sensitive Plasmodium falciparum D6. In kind it is toxicity, cell-based. The settings on record: read-out: Ratio IC50. In outline:
(§4)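 Ratio of Vero IC50 (neutral red, 48 h exposure) to P. falciparum IC50 from the 72 h LDH assay on the matching strain (W2 or D6).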

Data set [14] deals with Plasmodium falciparum. Put plainly: Antimalarial activity after 72 hrs against chloroquine-resistant Plasmodium falciparum W2 as LDH activity. The settings on record: W2, 72 h. It counts as functional, organism-based. In short, it runs like this:
as §2

Data set [15] relates to Mycobacterium intracellulare. As to the kind of experiment: Antimicrobial activity against Mycobacterium intracellular ATCC 23068. In kind it is functional, organism-based. In short, it runs like this:
(§5)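 Broth microdilution following modified CLSI methods; M. intracellulare by a modified Franzblau method. Samples serially diluted in 20% DMSO/saline and plated in duplicate. Inocula set by OD630 of suspensions in incubation broth. Growth read at 630 nm, or fluorescence 544ex/590em for M. intracellulare, before and after incubation. MIC is the lowest concentration with no detectable growth. MFC/MBC comes from subculturing clear wells onto agar.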

A short description of data set [16]: Selectivity index, ratio of IC50 for african green monkey (Cercopithecus aethiops) Vero cells to IC50 for chloroquine-resistant Plasmodium falciparum W2. It counts as toxicity, cell-based. To be noted: read-out: Ratio IC50. In outline: as §4
Data set [17] has as its system Cryptococcus neoformans. As to the kind of experiment: Antimicrobial activity against Cryptococcus neoformans ATCC 90113. It counts as functional, organism-based. In short, it runs like this: as §5
The subject of data set [18] is Hepatitis C virus. Put plainly: Antiviral activity against HCV in Huh7 cells at 10 uM by replicon assay. It counts as functional, Hepacivirus hominis, Huh-7. In short, it runs like this:
as §3
Background: In antiviral work, replicon cells carry a viral genome segment that copies itself.

For data set [19], the system named is Candida albicans. Put plainly: Antimicrobial activity against Candida albicans ATCC 90028 at 91 uM. It counts as functional, organism-based.
For data set [20], the system named is Vero. As to the kind of experiment: Cytotoxicity against african green monkey Vero cells after 48 hrs by neutral red assay. The settings on record: Chlorocebus sabaeus. It counts as cell-based. In short, it runs like this:
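Vero monkey kidney fibroblasts were seeded at 25,000 cells/well and grown 24 h. Samples at graded concentrations were then added for 48 h. Viable cells were counted by neutral red uptake, and IC50 was taken from dose-response curves, with doxorubicin as positive control.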

Data set [21] deals with Staphylococcus aureus. Put plainly: Antimicrobial activity against methicillin-resistant Staphylococcus aureus ATCC 43300 at 91 uM. It counts as functional, organism-based.
Data set [22] deals with Staphylococcus aureus. Put plainly: Antimicrobial activity against methicillin-resistant Staphylococcus aureus ATCC 43300 at 3.0 uM. It counts as functional, organism-based.
Data set [23] concerns Candida albicans. As to the kind of experiment: Antimicrobial activity against Candida albicans ATCC 90028 at 87 uM. It counts as functional, organism-based.
For data set [24], the system named is Mycobacterium intracellulare. Put plainly: Antimicrobial activity against Mycobacterium intracellular ATCC 23068 at 87 uM. It counts as functional, organism-based.
The subject of data set [25] is Staphylococcus aureus. As to the kind of experiment: Antimicrobial activity against methicillin-resistant Staphylococcus aureus ATCC 43300 at 87 uM. It counts as functional, organism-based.

pIC50: −log10 of the molar value. Converted amounts (≈) assume the structure as drawn. The source made the active and inactive calls. Bounds are passed on as bounds.

For the compound `CCN(CC)CCCC(C)Nc1ccnc2cc(Cl)ccc12` (centres undefined) [CHLOROQUINE], in the data set on Vero [1], the Activity result is on record as “Non-toxic”.

In general, pIC50 refers to the IC50 on a negative log10 scale, so that one unit is a factor of ten. A word on the MIC: it is the smallest concentration in the dilution series that meets the test's criterion for growth inhibition. `C[C@@H]1[C@H](O)[C@@H](C)/C=C/C=C/C=C/C=C/C=C/C=C/C=C/[C@H](O[C@@H]2O[C@H](C)[C@@H](O)[C@H](N)[C@@H]2O)C[C@@H]2O[C@](O)(C[C@@H](O)C[C@@H](O)[C@H](O)CC[C@@H](O)C[C@@H](O)CC(=O)O[C@H]1C)C[C@H](O)[C@H]2C(=O)O` [AMPHOTERICIN B] had a pIC50 in the data set with Cryptococcus neoformans [2] of 6.10. The compound also returned an MFC in the data set with Candida albicans [3] of 1.35 µM (≈ 1.25 µg/mL). In the data set with Cryptococcus neoformans [4], this compound came in with an MFC of 1.35 µM (≈ 1.25 µg/mL) and a minimum inhibitory concentration (MIC) of 1.35 µM (≈ 1.25 µg/mL).

On to `Cn1c2ccccc2c2ccnc(C3=C[C@@]4(O)CC/C=C\CCCCN5CCC3[C@]3(C[C@@H]6/C=C\CCCCN6[C@H]34)C5)c21` (some centres undefined) [9N-METHYLMANZAMINE A], for which the result (in the data set with Candida albicans [5]; in the data set on Plasmodium falciparum [6]; with Plasmodium falciparum [7]; in the data set with Pseudomonas aeruginosa; in the data set with Escherichia coli; in data set [8]) was inactive. In addition, the result in the data set on Staphylococcus aureus [9], with Cryptococcus neoformans [4] and with Aspergillus fumigatus was inactive. The Activity result in the data set with Vero [1] is “Non-toxic”.

As a reminder, the MBC is the smallest concentration meeting the test's criterion for killing. As to `C[n+]1ccc2c([nH]c3ccccc32)c1C1=C[C@@]2(O)CC/C=C\CCCCN3CCC1[C@]1(C[C@@H]4/C=C\CCCCN4[C@H]12)C3.O=S(=O)([O-])C(F)(F)F` (some centres undefined), the result in the data set on Candida albicans [5], with Pseudomonas aeruginosa, with Escherichia coli, in the data set on Cryptococcus neoformans [4] and in the data set with Aspergillus fumigatus was inactive. Besides, the negative logarithm of the IC50 (pIC50) was 4.35 in the data set with Staphylococcus aureus [10]; 6.13 with Plasmodium falciparum [11]; 6.00 in the data set on Plasmodium falciparum [14]; 4.75 in data set [15]; 4.15 with Cryptococcus neoformans [17]. Further, the MBC came out at 89 µM in the data set on Staphylococcus aureus [10] and 44.5 µM in [15]. In addition, the results for the minimal inhibitory concentration (MIC) (against Staphylococcus aureus [10]; in [15]) were 89 µM and 44.5 µM, respectively. Further, the Activity in the data set with Hepatitis C virus [12] is 99.87%; in the data set on Vero [1], “Non-toxic”; in the data set on Hepatitis C virus [18], 100%. Also, the selectivity ratio in [13] was above 24; in [16], above 17.5.

Turning to `O[C@]12C=C(c3nccc4c3[nH]c3ccccc34)[C@@H]3CCN(CCCC/C=C\CC1)C[C@@]31C[C@@H]3/C=C\CCCCN3[C@H]12` [MANZAMINE A], the negative logarithm of the IC50 (pIC50) is 6.74 in the data set with Staphylococcus aureus [10]; 7.77 with Plasmodium falciparum [11]; 4.79 in the data set on Candida albicans [3]; 6.30 in the data set with Vero [20]; 7.70 in the data set with Plasmodium falciparum [14]; 6.74 in data set [15]. Moreover, the pIC50 in the data set on Cryptococcus neoformans [17] is 5.57. In addition, the outcome in the data set on Candida albicans [19], in the data set on Pseudomonas aeruginosa, in the data set with Escherichia coli, in the data set with Staphylococcus aureus [21] and with Aspergillus fumigatus was inactive. Also, the selectivity ratio came out at 29.4 in data set [13] and 25.2 in [16]. Moreover, the MBC in data set [15] is 2.84 µM (≈ 1.56 µg/mL). Moreover, the minimum inhibitory concentration (MIC) was found to be 0.36 µM (≈ 0.198 µg/mL) in data set [15] and 5.7 µM (≈ 3.13 µg/mL) against Cryptococcus neoformans [17]. In the data set with Cryptococcus neoformans [17], this compound showed an MFC of 23 µM (≈ 12.6 µg/mL).

For the compound `O=C(O)c1cn(C2CC2)c2cc(N3CCNCC3)c(F)cc2c1=O` [CIPROFLOXACIN], the minimum inhibitory concentration (MIC) against Staphylococcus aureus [10] is 1.5 µM (≈ 0.497 µg/mL). Moreover, in [15], the pIC50 is 5.96, the minimum bactericidal concentration (MBC) is 3 µM (≈ 0.994 µg/mL) and the lowest concentration to inhibit growth (MIC) was 1.5 µM (≈ 0.497 µg/mL). The result in the data set with Staphylococcus aureus [22] was inactive.

`CO[C@]12C=C(c3c4[nH]c5ccccc5c4cc[n+]3C)C3CCN(CCCC/C=C\CC1)C[C@@]31C[C@@H]3/C=C\CCCCN3[C@H]12.O=S(=O)([O-])C(F)(F)F` (some centres undefined): the outcome (in the data set on Plasmodium falciparum [6]; in the data set with Candida albicans [23]; in the data set on Plasmodium falciparum [7]; in [24]; in the data set with Pseudomonas aeruginosa; in the data set on Escherichia coli) was inactive. Also, the result in the data set with Staphylococcus aureus [25] and in the data set on Aspergillus fumigatus was inactive. The Activity entry with Vero [1] is given as “Non-toxic”. In addition, in the data set with Cryptococcus neoformans [17], the negative-log IC50 (pIC50) is 4.28. In the data set with Cryptococcus neoformans [17], this compound displayed an MFC of 87 µM. For the same compound, the MIC with Cryptococcus neoformans [17] amounted to 87 µM.

In the case of `C[C@@H]1CC[C@H]2[C@@H](C)C(=O)O[C@@H]3O[C@@]4(C)CC[C@@H]1[C@]32OO4` [ARTEMISININ], the pIC50 is 8.20 in the data set on Plasmodium falciparum [11] and 8.35 in the data set on Plasmodium falciparum [14]. The selectivity ratio in [13] was above 2700; in data set [16], above 3700. The Activity entry in the data set on Vero [1] was “Non-toxic”.
